Laboratory results from ChEMBL document CHEMBL4359917, “Design, synthesis, and biological evaluation of novel benzodiazepine derivatives as anticancer agents through inhibition of tubulin polymerization in vitro and in vivo” (Eur J Med Chem, 2019).

Assays:
HeLa = assay: Antiproliferative activity against human HeLa cells assessed as cell growth inhibition measured after 48 hrs by MTT assay; assay type: functional, cell-based
In short: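 Cancer cell lines exposed to compounds for 48 h; viability read by MTT assay. IC50 reported as mean ± SD from at least three independent experiments.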

A549 [1] = assay: Cell cycle arrest in human A549 cells assessed as increase in cell accumulation at G2/M phase at 1 to 10 nM by RNase/propidium iodide staining based flow cytometry analysis; assay type: functional; settings: TDE = time-dependent effect
A549 [2] = assay: Cell cycle arrest in human A549 cells assessed as increase in cell accumulation at G2/M phase measured after 24 to 48 hrs by RNase/propidium iodide staining based flow cytometry analysis; assay type: functional
A549 [3] = assay: Induction of apoptosis in human A549 cells assessed as live cells at 1 nM after 24 hrs by annexin V-FITC/propidium iodide staining based flow cytometry (reference value: 99.75 %); assay type: functional
In short: (§1)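 A549 cells treated at 1, 5 or 10 nM for 24 or 48 h, then analysed by flow cytometry. Quadrants: upper left necrotic, upper right late apoptotic, bottom left live, bottom right early apoptotic. Three experiments; representative results shown.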

A549 [4] = assay: Induction of apoptosis in human A549 cells assessed as necrotic cells at 1 nM after 24 hrs by annexin V-FITC/propidium iodide staining based flow cytometry (reference value: 0.03 %); assay type: functional; in short: as §1
A549 [5] = assay: Induction of apoptosis in human A549 cells assessed as live cells at 5 nM after 24 hrs by annexin V-FITC/propidium iodide staining based flow cytometry (reference value: 99.75 %); assay type: functional; in short: as §1
A549 [6] = assay: Induction of apoptosis in human A549 cells assessed as late apoptotic cells at 10 nM after 24 hrs by annexin V-FITC/propidium iodide staining based flow cytometry (reference value: 0.02 %); assay type: functional; in short: as §1
A549 [7] = assay: Induction of apoptosis in human A549 cells assessed as live cells at 5 nM after 48 hrs by annexin V-FITC/propidium iodide staining based flow cytometry (reference value: 99.75 %); assay type: functional; in short: as §1
A549 [8] = assay: Induction of apoptosis in human A549 cells assessed as live cells at 10 nM after 48 hrs by annexin V-FITC/propidium iodide staining based flow cytometry (reference value: 99.75 %); assay type: functional; in short: as §1
[9] = Metabolic stability in Sprague-Dawley rat liver microsomes assessed as parent compound remaining after 30 mins in presence of NADPH by HPLC-UV-MS analysis; assay type: ADME, Microsome; settings: read-out: Stability
In short: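 Compound incubated with rat liver microsomes in buffer containing an NADPH regenerating system. Percentage of parent remaining was determined at time points up to 180 min, and half-life was derived.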

in vitro = settings: Sprague-Dawley, rat, liver microsomes

COc1ccc2c(c1O)NC(=O)CN=C2c1cc(OC)c(OC)c([Se]C)c1
IC50 (HeLa): 8.3 nM
Activity (A549 [1]): Tde
Activity (A549 [2]): Dose-dependent effect
Activity (A549 [3]): 94.08%
Activity (A549 [4]): 0.04%
Activity (A549 [5]): 86.5%
Activity (A549 [6]): 0.13%
Activity (A549 [7]): 57.32%
Activity (A549 [8]): 11.84%
remaining at 0.5 h [9]: 95.6%
remaining at 3 h (in vitro): 50.4%
